We go through one compound from publication PMC10127574 (ACS chemical biology, 2015).

Where two headings read alike, the source gives them in different places.

Data set [1] has as its target T1, recombinant wild-type IDE (WT-IDE) (Homo sapiens, UniProt P14735).
T1 sequence (P14735 1-1019): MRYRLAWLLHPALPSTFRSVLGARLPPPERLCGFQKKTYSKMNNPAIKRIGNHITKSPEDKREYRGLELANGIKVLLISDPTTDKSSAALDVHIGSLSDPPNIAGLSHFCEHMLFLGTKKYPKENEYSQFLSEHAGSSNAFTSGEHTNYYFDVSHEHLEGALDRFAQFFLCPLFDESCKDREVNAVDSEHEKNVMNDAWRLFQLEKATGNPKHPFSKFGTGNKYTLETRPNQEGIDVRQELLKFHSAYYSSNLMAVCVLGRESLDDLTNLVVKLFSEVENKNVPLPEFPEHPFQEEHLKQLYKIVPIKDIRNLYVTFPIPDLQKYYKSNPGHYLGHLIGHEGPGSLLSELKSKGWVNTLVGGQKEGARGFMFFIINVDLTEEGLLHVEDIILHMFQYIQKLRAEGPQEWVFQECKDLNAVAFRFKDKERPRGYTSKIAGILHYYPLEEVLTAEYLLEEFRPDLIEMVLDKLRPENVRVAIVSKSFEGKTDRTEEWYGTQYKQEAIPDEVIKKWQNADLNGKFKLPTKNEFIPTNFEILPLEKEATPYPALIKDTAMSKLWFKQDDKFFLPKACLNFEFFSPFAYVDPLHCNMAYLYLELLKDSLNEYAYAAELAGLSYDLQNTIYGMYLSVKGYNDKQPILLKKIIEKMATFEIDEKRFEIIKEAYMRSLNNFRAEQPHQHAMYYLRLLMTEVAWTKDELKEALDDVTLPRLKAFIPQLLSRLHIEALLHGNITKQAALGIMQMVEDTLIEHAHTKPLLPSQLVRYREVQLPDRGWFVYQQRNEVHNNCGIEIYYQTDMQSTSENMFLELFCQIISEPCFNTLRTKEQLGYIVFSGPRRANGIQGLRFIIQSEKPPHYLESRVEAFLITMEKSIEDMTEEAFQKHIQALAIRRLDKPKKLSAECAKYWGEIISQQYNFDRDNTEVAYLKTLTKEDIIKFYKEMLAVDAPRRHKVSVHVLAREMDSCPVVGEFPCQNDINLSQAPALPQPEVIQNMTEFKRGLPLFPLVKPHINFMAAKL
As to the kind of experiment: cell-free IDE activity assay with fluorogenic peptide substrate FRET1. It counts as biochemical.

The test system of data set [2] is cysteines (proteome-wide). As to the kind of experiment: proteome-wide activity-based protein-profiling assay.
Another data set has as its target T2, extracellular IDE (Homo sapiens, UniProt P14735).
T2 sequence (P14735 1-1019): T1 sequence (P14735 1-1019)
Nature of the data set: cell-based IDE activity assay. Put shortly: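 Extracellular IDE secreted by HEK-293 cells, harvested mechanically rather than by trypsin, served as the endogenous enzyme source. Activity was read by fluorescence polarization with fluoresceinated, biotinylated Aß peptide (FAßB) in DTT-free solutions. The primary screen used a nominal compound concentration of 6 μM. Confirmed hits were retested in dose-response format to give apparent IC50.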

In a further data set the test system is HEK-293 cells. As to the kind of experiment: luminescence-based HEK cell viability. Particulars: up to 100 μM. The arrangement: species or system human.
Data set [3] can be described thus: liver microsome stability, mouse. It counts as in vitro ADME. The following applies: mouse liver microsomes.
Data set [4] has as its target T3, cysteine-free form of IDE (CF-IDE) (Homo sapiens, UniProt P14735, C819S, form not given).
T3 sequence (P14735 42-1019 C819S): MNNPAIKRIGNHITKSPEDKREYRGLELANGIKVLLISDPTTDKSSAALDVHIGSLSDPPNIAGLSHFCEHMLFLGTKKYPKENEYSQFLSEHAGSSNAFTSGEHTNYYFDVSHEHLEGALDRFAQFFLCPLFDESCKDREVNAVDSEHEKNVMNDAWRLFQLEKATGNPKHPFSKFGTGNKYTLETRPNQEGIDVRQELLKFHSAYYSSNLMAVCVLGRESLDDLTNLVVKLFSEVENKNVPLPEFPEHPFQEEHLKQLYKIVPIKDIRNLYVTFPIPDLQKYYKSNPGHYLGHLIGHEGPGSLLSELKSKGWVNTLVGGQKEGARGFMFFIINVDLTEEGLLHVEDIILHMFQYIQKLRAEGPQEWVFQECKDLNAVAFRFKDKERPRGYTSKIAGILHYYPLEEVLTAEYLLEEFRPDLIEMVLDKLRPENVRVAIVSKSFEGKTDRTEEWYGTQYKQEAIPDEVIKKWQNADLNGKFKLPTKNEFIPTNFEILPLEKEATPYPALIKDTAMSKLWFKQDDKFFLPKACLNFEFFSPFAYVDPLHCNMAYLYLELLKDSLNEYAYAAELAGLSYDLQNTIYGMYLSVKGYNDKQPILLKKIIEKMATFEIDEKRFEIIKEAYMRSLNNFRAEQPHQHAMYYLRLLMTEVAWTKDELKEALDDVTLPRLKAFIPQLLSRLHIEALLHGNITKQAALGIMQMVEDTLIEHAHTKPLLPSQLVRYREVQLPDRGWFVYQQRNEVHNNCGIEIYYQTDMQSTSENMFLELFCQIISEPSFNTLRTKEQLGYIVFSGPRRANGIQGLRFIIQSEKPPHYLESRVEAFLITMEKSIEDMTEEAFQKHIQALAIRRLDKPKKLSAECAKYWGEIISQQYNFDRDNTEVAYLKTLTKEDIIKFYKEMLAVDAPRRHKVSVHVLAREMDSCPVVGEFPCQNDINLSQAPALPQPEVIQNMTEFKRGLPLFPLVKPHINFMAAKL
As to the kind of experiment: IDE activity assay with FRET1 using cysteine-free IDE. Particulars: read-out: ki CF-IDE. The class given is biochemical.

The target of the next data set is T4, WT-IDE (Homo sapiens, UniProt P14735).
T4 sequence (P14735 1-1019): T1 sequence (P14735 1-1019)
Nature of the data set: kinetics of irreversible inhibition. The class given is biochemical. The procedure, abridged:
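Recombinant WT-IDE (2 nM) and FRET1 substrate (5 μM) were monitored continuously at 3-s intervals, starting immediately after adding inhibitor at several concentrations. Curve fits gave observed rate constants, which were plotted against inhibitor concentration. A hyperbolic fit gave kinhib and KM. LE was taken as ΔG/heavy atoms using KM; SEI as pKM/tPSA/100 Å2.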

Data set [5] can be described thus: liver microsome stability, rat. The class given is in vitro ADME. The following applies: rat liver microsomes.
The next data set has as its target T5, IDE (Homo sapiens, UniProt P14735).
T5 sequence (P14735 1-1019): T1 sequence (P14735 1-1019)
As to the kind of experiment: insulin degradation, homogeneous time-resolved fluorescence-based assay. It counts as biochemical. Particulars: read-out: IC50^app in vitro, insulin; insulin as substrate; n=4.

As a reminder, the IC50 is the concentration at which inhibition is half-maximal. The Ki is the dissociation constant of the complex between target and ligand, obtained from inhibition or displacement. For `O=c1c2cc(F)ccc2sn1-c1cc(S(=O)(=O)N2CCOCC2)ccc1N1CCOCC1` [Compound 8, 5-fluoro-2-(2-morpholin-4-yl-5-morpholin-4-ylsulfonylphenyl)-1,2-benzothiazol-3-one], in [1], the “BEI (binding efficiency index, pIC50^app/MW, kDa)” value worked out at 15. For the same compound, the IC50 stood at 63 nM in [1] (read-out: IC50^app cell-free, Table 2); 63 ± 8.1 nM in data set [1] (read-out: IC50^app in vitro, FRET1, Table 3, n=5); 110 nM on extracellular IDE (read-out: IC50^app cell-based, Table 2); 110 ± 12 nM at extracellular IDE (read-out: IC50^app in cells, FAßB, Table 3, n=4); 82 ± 20.2 nM on IDE. Besides, the “reactivity with cysteines in proteome-wide activity-based protein profiling” value in [2] is given as “minimal reactivity”. Moreover, the toxicity in cells result with HEK-293 cells is recorded as “no toxicity”. In addition, the “Liver microsome stability, Mouse” value in data set [3] came to 24 min. For the same compound, the Ki in [4] stood at 8370 nM. In addition, the kinhib at WT-IDE (Table 3, n=5) is 13.4 ± 2.7 (n=5) min^−1; on WT-IDE (WT-IDE 2 nM, FRET1 5 μM, rate constant of irreversible step) it was 13.4 min⁻¹. For the same compound, the “LE (ligand efficiency, ΔG/HA)” value on WT-IDE (calculated using KM value) is 0.234 kcal mol^−1 HA^−1. For the same compound, the “Liver microsome stability, Rat” value in data set [5] is listed as 50 min.
